What follows are compounds tested against T1, OR8D1 (Homo sapiens) (UniProt Q8WZ84). Details: stereoisomer not certain.
T1 sequence (whole entry): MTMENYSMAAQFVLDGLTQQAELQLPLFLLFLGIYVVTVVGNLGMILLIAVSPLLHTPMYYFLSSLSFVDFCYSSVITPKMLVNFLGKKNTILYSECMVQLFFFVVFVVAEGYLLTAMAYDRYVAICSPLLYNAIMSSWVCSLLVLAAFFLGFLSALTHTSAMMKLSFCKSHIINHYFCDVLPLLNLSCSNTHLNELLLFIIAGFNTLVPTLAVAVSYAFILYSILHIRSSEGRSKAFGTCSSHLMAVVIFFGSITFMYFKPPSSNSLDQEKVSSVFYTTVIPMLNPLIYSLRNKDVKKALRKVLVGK
Procedure, shortened: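 Whether a receptor–molecule pair is responsive (active) rests on the original authors' judgment that its measured signal was statistically different from baseline. Pairs without that judgment are non-responsive (inactive). Sources used varied assay methods, commonly transient luciferase assays in mammalian cell lines.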
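Further: active if original authors judged signal statistically different from baseline.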

Row | Compound | odorant receptor agonist call
1 | C=CCSSCC=C | inactive
2 | O=Cc1ccc2c(c1)OCO2 | inactive
3 | C=CCOC(=O)Cc1ccccc1 | inactive
4 | C=CCc1ccc(OC)cc1 | inactive
5 | Cc1ccc(O)c(C)c1 | inactive
6 | COc1ccc(C=O)cc1 | inactive
7 | NCC(=O)c1ccccc1 | inactive
8 | CCOC(=O)Cc1ccccc1 | inactive
9 | CSSC | inactive
10 | Cc1ccccc1O | inactive
11 | Cc1c([N+](=O)[O-])c(C)c([N+](=O)[O-])c(C(C)(C)C)c1[N+](=O)[O-] | inactive
12 | SCc1ccco1 | inactive
